From ChEMBL document CHEMBL3132745, “Synthesis and Antimicrobial Activities of His(2-aryl)-Arg and Trp-His(2-aryl) Classes of Dipeptidomimetics” (Medchemcomm, 2014)
Converted amounts (≈) assume the structure as drawn. The source made the active and inactive calls. The rule behind the calls is not given here. Residues, ends and D or L forms follow the SMILES beside them. *: point of attachment. Boc = CC(C)(C)OC(=O)*; NHBn = c1ccc(CN*)cc1

Assays:
[1] = test system: Aspergillus fumigatus; experiment: Antifungal activity against Aspergillus fumigatus assessed as growth inhibition; assay type: functional, organism-based
[2] = test system: LLC-PK1; experiment: Cytotoxicity against pig LLC-PK1 cells assessed as cell viability after 48 hrs by neutral red uptake assay; assay type: cell-based, Sus scrofa; conditions: llc-pk1, 48 h
In short: (§1)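 Neutral red uptake assay on human cancer lines (SK-MEL, KB, BT-549, SK-OV-3) and noncancerous mammalian cells (VERO, LLC-PK1). Highest tested concentration was 10 µg/mL.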

[3] = test system: Pichia kudriavzevii; experiment: Antifungal activity against Candida krusei assessed as growth inhibition; assay type: functional, organism-based
[4] = test system: BT-549; experiment: Cytotoxicity against human BT549 cells assessed as cell viability after 48 hrs by neutral red uptake assay; assay type: cell-based; conditions: bt-549, 48 h; in short: as §1
[5] = test system: Vero; experiment: Cytotoxicity against african green monkey Vero cells assessed as cell viability after 48 hrs by neutral red uptake assay; assay type: cell-based; conditions: chlorocebus sabaeus; in short: as §1
[6] = test system: Escherichia coli; experiment: Antibacterial activity against Escherichia coli ATCC 35218 assessed as growth inhibition after 16-20 hrs by CLSI method; assay type: functional, organism-based
[7] = test system: SK-MEL; experiment: Cytotoxicity against human SK-MEL cells assessed as cell viability after 48 hrs by neutral red uptake assay; assay type: cell-based; in short: as §1
[8] = test system: Cryptococcus neoformans; experiment: Antifungal activity against Cryptococcus neoformans ATCC 90113 assessed as growth inhibition after 70-74 hrs by CLSI method; assay type: functional, organism-based
[9] = test system: SK-OV-3; experiment: Cytotoxicity against human SKOV3 cells assessed as cell viability after 48 hrs by neutral red uptake assay; assay type: cell-based; conditions: sk-ov-3, 48 h; in short: as §1
[10] = test system: Candida albicans; experiment: Antifungal activity against Candida albicans assessed as growth inhibition; assay type: functional, organism-based
[11] = test system: KB; experiment: Cytotoxicity against human KB cells assessed as cell viability after 48 hrs by neutral red uptake assay; assay type: cell-based; in short: as §1
[12] = test system: Nakaseomyces glabratus; experiment: Antifungal activity against Candida glabrata assessed as growth inhibition; assay type: functional, organism-based
[13] = Cryptococcus neoformans, ATCC 90113
[14] = Cryptococcus neoformans, ATCC 90113, read-out: IC50

Row | MIC [8] | MIC [8, 13] | Compound | growth inhibition (GI) [1] | Activity [2] | growth inhibition (GI) [3] | Activity [4] | Activity [5] | growth inhibition (GI) [6] | Activity [7] | IC50 [8] | MFC [8] | Activity [9] | growth inhibition (GI) [10] | Activity [11] | growth inhibition (GI) [12] | MFC [8, 13] | IC50 [8, 14]
1 | inactive |  | COC(=O)[C@H](Cc1c[nH]cn1)NC(=O)[C@H](Cc1c[nH]c2ccccc12)NC(=O)OC(C)(C)C (Boc-Trp-His-OMe) | inactive | > 10 µg/mL | inactive | > 10 µg/mL | > 10 µg/mL | inactive | > 10 µg/mL | Not Active | inactive | > 10 µg/mL | inactive | > 10 µg/mL | inactive |  | 
2 | inactive |  | COC(=O)[C@H](Cc1c[nH]c(-c2ccccc2)n1)NC(=O)[C@H](Cc1c[nH]c2ccccc12)NC(=O)OC(C)(C)C | inactive | > 10 µg/mL | inactive | > 10 µg/mL | > 10 µg/mL | inactive | > 10 µg/mL | Not Active | inactive | > 10 µg/mL | inactive | > 10 µg/mL | inactive |  | 
3 | inactive |  | CC(C)(C)OC(=O)N[C@@H](Cc1c[nH]cn1)C(=O)N[C@@H](CCCNC(=N)N)C(=O)NCc1ccccc1 (Boc-His-Arg-NHBn) | inactive | > 10 µg/mL | inactive | > 10 µg/mL | > 10 µg/mL | inactive | > 10 µg/mL | Not Active | inactive | > 10 µg/mL | inactive | > 10 µg/mL | inactive |  | 
4 | inactive |  | CC(C)(C)OC(=O)N[C@@H](Cc1c[nH]c2ccccc12)C(=O)N[C@@H](Cc1c[nH]c(-c2ccccc2)n1)C(=O)NCc1ccccc1 | inactive | > 10 µg/mL | inactive | > 10 µg/mL | > 10 µg/mL | inactive | > 10 µg/mL | Not Active | inactive | > 10 µg/mL | inactive | > 10 µg/mL | inactive |  | 
5 |  | 20 µg/mL (≈ 43.7 µM) | COC(=O)[C@H](CCCNC(=N)N)NC(=O)[C@@H](N)Cc1c[nH]c(-c2ccc(C(C)(C)C)cc2)n1 | inactive | > 10 µg/mL | inactive | > 10 µg/mL | > 10 µg/mL | inactive | > 10 µg/mL |  |  | > 10 µg/mL | inactive | > 10 µg/mL | inactive | 20 µg/mL (≈ 43.7 µM) | 10.2 µg/mL (≈ 22.2 µM)
6 | inactive |  | COC(=O)[C@H](CCCNC(=N)N)NC(=O)[C@@H](N)Cc1c[nH]c(-c2ccc(OC)cc2)n1 | inactive | > 10 µg/mL | inactive | > 10 µg/mL | > 10 µg/mL | inactive | > 10 µg/mL | Not Active | inactive | > 10 µg/mL | inactive | > 10 µg/mL | inactive |  | 
7 | inactive |  | COC(=O)[C@H](Cc1c[nH]c(-c2cccc3ccccc23)n1)NC(=O)[C@H](Cc1c[nH]c2ccccc12)NC(=O)OC(C)(C)C | inactive | > 10 µg/mL | inactive | > 10 µg/mL | > 10 µg/mL | inactive | > 10 µg/mL | Not Active | inactive | > 10 µg/mL | inactive | > 10 µg/mL | inactive |  | 
8 | inactive |  | COC(=O)[C@H](Cc1c[nH]c(-c2ccc(OC)cc2)n1)NC(=O)[C@H](Cc1c[nH]c2ccccc12)NC(=O)OC(C)(C)C | inactive | > 10 µg/mL | inactive | > 10 µg/mL | > 10 µg/mL | inactive | > 10 µg/mL | Not Active | inactive | > 10 µg/mL | inactive | > 10 µg/mL | inactive |  | 
9 |  | 10 µg/mL (≈ 18.6 µM) | COc1ccc(-c2nc(C[C@H](NC(=O)[C@@H](N)Cc3c[nH]c4ccccc34)C(=O)NCc3ccccc3)c[nH]2)cc1 | inactive | > 10 µg/mL | inactive | > 10 µg/mL | > 10 µg/mL | inactive | > 10 µg/mL |  | inactive | > 10 µg/mL | inactive | > 10 µg/mL | inactive |  | 10.8 µg/mL (≈ 20.2 µM)
10 | inactive |  | COC(=O)[C@H](CCCNC(=N)N)NC(=O)[C@H](Cc1c[nH]c(-c2ccc(OC)cc2)n1)NC(=O)OC(C)(C)C | inactive | > 10 µg/mL | inactive | > 10 µg/mL | > 10 µg/mL | inactive | > 10 µg/mL | Not Active | inactive | > 10 µg/mL | inactive | > 10 µg/mL | inactive |  | 
11 | inactive |  | COC(=O)[C@H](CCCNC(=N)N)NC(=O)[C@@H](N)Cc1c[nH]cn1 (H-His-Arg-OMe) | inactive | > 10 µg/mL | inactive | > 10 µg/mL | > 10 µg/mL | inactive | > 10 µg/mL | Not Active | inactive | > 10 µg/mL | inactive | > 10 µg/mL | inactive |  | 
12 | inactive |  | N=C(N)NCCC[C@H](NC(=O)[C@@H](N)Cc1c[nH]cn1)C(=O)NCc1ccccc1 (H-His-Arg-NHBn) | inactive | > 10 µg/mL | inactive | > 10 µg/mL | > 10 µg/mL | inactive | > 10 µg/mL | Not Active | inactive | > 10 µg/mL | inactive | > 10 µg/mL | inactive |  | 
13 | inactive |  | COC(=O)[C@H](CCCNC(=N)N)NC(=O)[C@@H](N)Cc1c[nH]c(-c2ccc(C)cc2)n1 | inactive | > 10 µg/mL | inactive | > 10 µg/mL | > 10 µg/mL | inactive | > 10 µg/mL | Not Active | inactive | > 10 µg/mL | inactive | > 10 µg/mL | inactive |  | 
14 | inactive |  | COC(=O)[C@H](CCCNC(=N)N)NC(=O)[C@H](Cc1c[nH]c(-c2ccc(C)cc2)n1)NC(=O)OC(C)(C)C | inactive | > 10 µg/mL | inactive | > 10 µg/mL | > 10 µg/mL | inactive | > 10 µg/mL |  | inactive | > 10 µg/mL | inactive | > 10 µg/mL | inactive |  | 16.9 µg/mL (≈ 32.9 µM)
15 | inactive |  | Cc1ccc(-c2nc(C[C@H](NC(=O)[C@H](Cc3c[nH]c4ccccc34)NC(=O)OC(C)(C)C)C(=O)NCc3ccccc3)c[nH]2)cc1 | inactive | > 10 µg/mL | inactive | > 10 µg/mL | > 10 µg/mL | inactive | > 10 µg/mL | Not Active | inactive | > 10 µg/mL | inactive | > 10 µg/mL | inactive |  | 
